# Measurements as given in ChEMBL document CHEMBL1129477, “Structure-activity relationships of the quinolone antibacterials against mycobacteria: effect of structural changes at N-1 and C-7” (J Med Chem, 1996).
# Tested on: Escherichia coli
# Assay: Anti-bacterial activity was tested against Gram-negative EC-1 bacterium
# Type: functional
# Method in brief: (§1)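 Standard microtitration MIC determination (µg/mL) against four representative Gram-negative and Gram-positive bacterial strains.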
row,Structure (SMILES),MIC [µg/mL]
1,CC(C)N1CCN(c2cc3c(cc2F)c(=O)c(C(=O)O)cn3C2CC2)CC1,0.1
2,NC1CCN(c2cc3c(cc2F)c(=O)c(C(=O)O)cn3C2CCC2)C1 (stereo not drawn),0.4
3,CC1CN(c2cc3c(cc2F)c(=O)c(C(=O)O)cn3C(C)(C)C)CC(C)N1 (stereo not drawn),0.2

# Further compounds by falling MIC, results first:
row,MIC [µg/mL],Structure (SMILES)
1,1.6,CC1CN(c2cc3c(cc2F)c(=O)c(C(=O)O)cn3C(C)C)CC(C)N1 (stereo not drawn)
2,0.8,CCCCN1CCN(c2cc3c(cc2F)c(=O)c(C(=O)O)cn3-c2ccc(F)cc2F)CC1
3,0.8,CNCC1CCN(c2cc3c(cc2F)c(=O)c(C(=O)O)cn3C2CCC2)C1 (stereo not drawn)
4,0.4,CCC1CN(c2cc3c(cc2F)c(=O)c(C(=O)O)cn3-c2ccc(F)cc2F)CCN1 (stereo not drawn)
5,0.1,CCN1CCN(c2cc3c(cc2F)c(=O)c(C(=O)O)cn3CC)CC1

# Tested on: Mycolicibacterium fortuitum
# Assay: Anti-bacterial activity tested against Mycobacterium fortuitum (ATCG 6841)
# Type: functional
row,Structure (SMILES),MIC [µg/mL]
1,CC(C)N1CCN(c2cc3c(cc2F)c(=O)c(C(=O)O)cn3C2CC2)CC1,0.25
2,NC1CCN(c2cc3c(cc2F)c(=O)c(C(=O)O)cn3C2CCC2)C1 (stereo not drawn),1
3,CC1CN(c2cc3c(cc2F)c(=O)c(C(=O)O)cn3C(C)(C)C)CC(C)N1 (stereo not drawn),0.06

# Continued, values first:
row,MIC [µg/mL],Structure (SMILES)
1,0.5,CC1CN(c2cc3c(cc2F)c(=O)c(C(=O)O)cn3C(C)C)CC(C)N1 (stereo not drawn)
2,1,CCCCN1CCN(c2cc3c(cc2F)c(=O)c(C(=O)O)cn3-c2ccc(F)cc2F)CC1
3,2,CNCC1CCN(c2cc3c(cc2F)c(=O)c(C(=O)O)cn3C2CCC2)C1 (stereo not drawn)
4,0.25,CCC1CN(c2cc3c(cc2F)c(=O)c(C(=O)O)cn3-c2ccc(F)cc2F)CCN1 (stereo not drawn)
5,0.25,CCN1CCN(c2cc3c(cc2F)c(=O)c(C(=O)O)cn3CC)CC1

# Tested on: Mycolicibacterium smegmatis
# Assay: Anti-bacterial activity tested against Mycobacterium smegmatis (ATCG 19420)
# Type: functional
row,Structure (SMILES),MIC [µg/mL]
1,CC(C)N1CCN(c2cc3c(cc2F)c(=O)c(C(=O)O)cn3C2CC2)CC1,0.25
2,NC1CCN(c2cc3c(cc2F)c(=O)c(C(=O)O)cn3C2CCC2)C1 (stereo not drawn),1
3,CC1CN(c2cc3c(cc2F)c(=O)c(C(=O)O)cn3C(C)(C)C)CC(C)N1 (stereo not drawn),0.06

# Other lines, results leading:
row,MIC [µg/mL],Structure (SMILES)
1,2,CC1CN(c2cc3c(cc2F)c(=O)c(C(=O)O)cn3C(C)C)CC(C)N1 (stereo not drawn)
2,2,CCCCN1CCN(c2cc3c(cc2F)c(=O)c(C(=O)O)cn3-c2ccc(F)cc2F)CC1
3,4,CNCC1CCN(c2cc3c(cc2F)c(=O)c(C(=O)O)cn3C2CCC2)C1 (stereo not drawn)
4,1,CCC1CN(c2cc3c(cc2F)c(=O)c(C(=O)O)cn3-c2ccc(F)cc2F)CCN1 (stereo not drawn)
5,0.5,CCN1CCN(c2cc3c(cc2F)c(=O)c(C(=O)O)cn3CC)CC1

# Tested on: Pseudomonas aeruginosa
# Assay: Anti-bacterial activity tested against Gram-negative PA-7 bacterium
# Type: functional
# Method in brief: as §1
row,Structure (SMILES),MIC [µg/mL]
1,CC(C)N1CCN(c2cc3c(cc2F)c(=O)c(C(=O)O)cn3C2CC2)CC1,1.6
2,NC1CCN(c2cc3c(cc2F)c(=O)c(C(=O)O)cn3C2CCC2)C1 (stereo not drawn),1.6
3,CC1CN(c2cc3c(cc2F)c(=O)c(C(=O)O)cn3C(C)(C)C)CC(C)N1 (stereo not drawn),1.6

# Now from value to compound:
row,MIC [µg/mL],Structure (SMILES)
1,> 3.1,CC1CN(c2cc3c(cc2F)c(=O)c(C(=O)O)cn3C(C)C)CC(C)N1 (stereo not drawn)
2,3.1,CCCCN1CCN(c2cc3c(cc2F)c(=O)c(C(=O)O)cn3-c2ccc(F)cc2F)CC1
3,3.1,CNCC1CCN(c2cc3c(cc2F)c(=O)c(C(=O)O)cn3C2CCC2)C1 (stereo not drawn)
4,3.1,CCC1CN(c2cc3c(cc2F)c(=O)c(C(=O)O)cn3-c2ccc(F)cc2F)CCN1 (stereo not drawn)
5,1.6,CCN1CCN(c2cc3c(cc2F)c(=O)c(C(=O)O)cn3CC)CC1

# Tested on: Staphylococcus aureus
# Assay: Anti-bacterial activity was tested against Gram-positive SA-13 bacterium
# Type: functional
# Method in brief: as §1
row,Structure (SMILES),MIC [µg/mL]
1,CC(C)N1CCN(c2cc3c(cc2F)c(=O)c(C(=O)O)cn3C2CC2)CC1,0.2
2,NC1CCN(c2cc3c(cc2F)c(=O)c(C(=O)O)cn3C2CCC2)C1 (stereo not drawn),3.1
3,CC1CN(c2cc3c(cc2F)c(=O)c(C(=O)O)cn3C(C)(C)C)CC(C)N1 (stereo not drawn),0.4

# Second part, the compound after the results:
row,MIC [µg/mL],Structure (SMILES)
1,3.1,CC1CN(c2cc3c(cc2F)c(=O)c(C(=O)O)cn3C(C)C)CC(C)N1 (stereo not drawn)
2,0.4,CCCCN1CCN(c2cc3c(cc2F)c(=O)c(C(=O)O)cn3-c2ccc(F)cc2F)CC1
3,0.8,CNCC1CCN(c2cc3c(cc2F)c(=O)c(C(=O)O)cn3C2CCC2)C1 (stereo not drawn)
4,0.4,CCC1CN(c2cc3c(cc2F)c(=O)c(C(=O)O)cn3-c2ccc(F)cc2F)CCN1 (stereo not drawn)
5,0.2,CCN1CCN(c2cc3c(cc2F)c(=O)c(C(=O)O)cn3CC)CC1

# Tested on: Streptococcus pyogenes
# Assay: Anti-bacterial activity tested against Gram-positive SP1-1 bacterium
# Type: functional
# Method in brief: as §1
row,Structure (SMILES),MIC [µg/mL]
1,CC(C)N1CCN(c2cc3c(cc2F)c(=O)c(C(=O)O)cn3C2CC2)CC1,0.8
2,NC1CCN(c2cc3c(cc2F)c(=O)c(C(=O)O)cn3C2CCC2)C1 (stereo not drawn),1.6
3,CC1CN(c2cc3c(cc2F)c(=O)c(C(=O)O)cn3C(C)(C)C)CC(C)N1 (stereo not drawn),> 3.1

# Second part, the compound after the results:
row,MIC [µg/mL],Structure (SMILES)
1,> 3.1,CC1CN(c2cc3c(cc2F)c(=O)c(C(=O)O)cn3C(C)C)CC(C)N1 (stereo not drawn)
2,3.1,CCCCN1CCN(c2cc3c(cc2F)c(=O)c(C(=O)O)cn3-c2ccc(F)cc2F)CC1
3,1.6,CNCC1CCN(c2cc3c(cc2F)c(=O)c(C(=O)O)cn3C2CCC2)C1 (stereo not drawn)
4,0.8,CCC1CN(c2cc3c(cc2F)c(=O)c(C(=O)O)cn3-c2ccc(F)cc2F)CCN1 (stereo not drawn)
5,3.1,CCN1CCN(c2cc3c(cc2F)c(=O)c(C(=O)O)cn3CC)CC1
